Data taken from ChEMBL document CHEMBL4346653, “A2B Adenosine Receptor Antagonists with Picomolar Potency” (J Med Chem, 2019).

Experiments:
[1] = target: T1, Adenosine receptor A3 (Homo sapiens, UniProt P0DMS8); assay: Displacement of [3H]PSB-11 from recombinant human A3 adenosine receptor expressed in CHO cell membranes measured after 45 mins in presence of adenosine deaminase by liquid scintillation counting method
T1 sequence (P0DMS8 whole entry): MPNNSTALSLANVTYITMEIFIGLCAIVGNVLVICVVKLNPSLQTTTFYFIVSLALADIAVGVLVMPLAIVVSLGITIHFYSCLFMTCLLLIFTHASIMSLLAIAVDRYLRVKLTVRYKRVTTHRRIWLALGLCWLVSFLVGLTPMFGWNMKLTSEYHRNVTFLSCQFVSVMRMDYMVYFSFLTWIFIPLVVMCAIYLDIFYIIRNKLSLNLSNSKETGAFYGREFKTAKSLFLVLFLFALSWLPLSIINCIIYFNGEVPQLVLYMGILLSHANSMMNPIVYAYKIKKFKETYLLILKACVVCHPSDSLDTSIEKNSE
Procedure, shortened: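 Competition binding on membranes of cells recombinantly expressing the human receptor (CHO or HEK cells), with tritiated radioligand per subtype: [3H]PSB-603 for A2B, [3H]MSX-2 for A2A, [3H]CCPA for A1, [3H]PSB-11 for A3. Ki ± SEM from n = 3, some from extrapolated curves. Weak binders are reported as % inhibition of radioligand binding at 1 μM.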

[2] = target: T2, Adenosine receptor A3 (Mus musculus) (UniProt Q61618); assay: Displacement of [3H]NECA from recombinant mouse A3 adenosine receptor expressed in CHO cell membranes at 1 uM measured after 180 mins in presence of adenosine deaminase by liquid scintillation counting method relative to control
T2 sequence (whole entry): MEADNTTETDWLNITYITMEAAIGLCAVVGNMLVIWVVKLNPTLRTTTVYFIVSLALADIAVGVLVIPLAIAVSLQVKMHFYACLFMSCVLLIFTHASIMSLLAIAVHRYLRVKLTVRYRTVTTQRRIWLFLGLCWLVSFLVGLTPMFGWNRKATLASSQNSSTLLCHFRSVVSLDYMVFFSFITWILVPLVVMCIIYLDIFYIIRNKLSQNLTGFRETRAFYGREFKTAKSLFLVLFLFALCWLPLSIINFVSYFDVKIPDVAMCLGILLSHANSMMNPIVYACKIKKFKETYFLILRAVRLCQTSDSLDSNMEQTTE

[3] = species on record: Homo sapiens; assay: Selectivity index, ratio of Ki for displacement of [3H]MSX-2 from recombinant human A2A adenosine receptor expressed in CHO cell membranes to Ki for displacement of [3H]PSB-603 from recombinant human A2B adenosine receptor expressed in CHO cell membranes
[4] = Selectivity ratio of Ki for displacement of [3H]PSB-603 from recombinant mouse A2B adenosine receptor expressed in CHO cell membranes to Ki for displacement of [3H]PSB-603 from recombinant human A2B adenosine receptor expressed in CHO cell membranes
[5] = species on record: Mus musculus; assay: Selectivity ratio of Ki for displacement of [3H]NECA from recombinant mouse A3 adenosine receptor expressed in CHO cell membranes to Ki for displacement of [3H]PSB-603 from recombinant mouse A2B adenosine receptor expressed in CHO cell membranes
[6] = target: T3, Adenosine receptor A2b (Mus musculus, UniProt Q60614); assay: Displacement of [3H]PSB-603 from recombinant mouse A2B adenosine receptor expressed in CHO cell membranes measured after 75 mins in presence of adenosine deaminase by liquid scintillation counting method
T3 sequence (Q60614 whole entry): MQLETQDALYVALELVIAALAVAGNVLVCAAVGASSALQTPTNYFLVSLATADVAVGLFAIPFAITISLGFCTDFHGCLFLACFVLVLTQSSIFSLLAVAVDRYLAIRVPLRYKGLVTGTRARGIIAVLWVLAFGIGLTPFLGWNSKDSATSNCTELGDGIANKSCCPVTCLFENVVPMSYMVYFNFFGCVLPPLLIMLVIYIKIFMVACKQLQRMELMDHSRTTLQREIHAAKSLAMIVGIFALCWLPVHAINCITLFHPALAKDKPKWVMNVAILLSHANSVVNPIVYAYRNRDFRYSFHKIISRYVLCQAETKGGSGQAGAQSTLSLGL

[7] = target: T4, Adenosine receptor A1 (Mus musculus) (UniProt Q60612); assay: Displacement of [3H]CCPA from recombinant mouse A1 adenosine receptor expressed in CHO cell membranes at 1 uM measured after 90 mins in presence of adenosine deaminase by liquid scintillation counting method relative to control
T4 sequence (whole entry): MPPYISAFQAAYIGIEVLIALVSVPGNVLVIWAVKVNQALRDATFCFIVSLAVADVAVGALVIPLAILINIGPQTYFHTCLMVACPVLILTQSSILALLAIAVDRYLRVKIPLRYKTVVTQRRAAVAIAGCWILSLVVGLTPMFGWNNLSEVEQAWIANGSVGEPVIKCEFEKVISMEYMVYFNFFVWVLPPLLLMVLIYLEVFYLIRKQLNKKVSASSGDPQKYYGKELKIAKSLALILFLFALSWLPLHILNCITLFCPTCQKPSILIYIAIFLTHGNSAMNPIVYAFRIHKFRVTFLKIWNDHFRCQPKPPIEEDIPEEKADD

[8] = species on record: Mus musculus; assay: Selectivity ratio of Ki for displacement of [3H]CCPA from recombinant mouse A1 adenosine receptor expressed in CHO cell membranes to Ki for displacement of [3H]PSB-603 from recombinant mouse A2B adenosine receptor expressed in CHO cell membranes

| Ki [1] [nM] | inhibition [2] [%] | Ki [6] [nM] | inhibition [7] [%] | SMILES | Ratio Ki [3] | Ratio Ki [4] | Ratio Ki [5] | Ratio Ki [8] |
| --- | --- | --- | --- | --- | --- | --- | --- | --- |
| > 1000 | -0.833 | 8.34 | – | CCCn1c(=O)c2[nH]c(-c3ccc(S(=O)(=O)N4CCN(c5ccc(Cl)cc5)CC4)cc3)nc2n(C)c1=O | > 520 | 1.5 to 6 | 180 | – |
| > 1000 | -2 | 0.926 | 46 | CCCn1c(=O)[nH]c2nc(-c3ccc(S(=O)(=O)N4CCN(c5cccc(F)c5)CC4)cc3)[nH]c2c1=O | > 1580 | 1.5 to 6 | – | > 320 |
| > 1000 | 8 | 0.131 | 29 | CCCn1c(=O)[nH]c2nc(-c3ccc(S(=O)(=O)N4CCN(c5ccc(Br)cc5)CC4)cc3)[nH]c2c1=O | > 12000 | – | > 7630 | > 7630 |
